Compounds with a hit are over-represented: about 3.8% of the library has one in this group of screens.
KCNQ1 pot: human KCNQ1 channel potentiation or activation | hit rate 0.35% among 310,000 | B-score at 10 µM | CHO-K1 KCNQ1, thallium flux FluxOR fluorescence; hits give high values;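 active means fluorescence ratio B-score, a plate-corrected score, at least three library SD, with initial intensity B-score within 5 SD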
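System: CHO-K1 cells stably expressing KCNQ1 / Medium: assay buffer for compound exposure, DMSO matched across wells / Reagent: thallium- and potassium-containing depolarizing buffer / Compound: one concentration, matched DMSO / Incubation: 20 min compound pretreatment at room temperature / Measured by: kinetic FluxOR fluorescence, 10 s baseline plus 110 s post-stimulus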
hERG protect: hERG (human) protection from proarrhythmic block; CHO-hERG, FluxOR thallium flux, dofetilide IC70 present; activation (rescue from dofetilide block), less the hit threshold, % at 10 µM; hit rate 0.51% among 310,000;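 active means activation above the mean of controls blocked by dofetilide plus 5 SD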;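 further: thallium influx through hERG after potassium depolarization seen as dye fluorescence rise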
KCNQ1 inh: inhibitors of human KCNQ1 potassium channel | hit rate 1.3% among 310,000 | B-score at 10 µM | CHO-K1 KCNQ1, FluxOR thallium flux fluorescence; hits give high values;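 active means compounds whose thallium flux B-score, printed positive for inhibition, exceeds three library SD while starting fluorescence stays within three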;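 further: channel opened by potassium depolarization with thallium stimulus after 20 min compound exposure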
KCNK9 inh: human KCNK9 channel inhibition. B-score at 10 µM. AID 488922. Q9NPC2. hit rate 1.2% among 310,000. HEK293 KCNK9, FluxOR thallium flux fluorescence; hits give low values;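 active means ratio B-score over 3 SD below the library mean, with starting fluorescence within 5 SD of its mean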;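 further: negative B-score means less thallium flux so channel inhibition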
Target sequence (Q9NPC2 whole entry, looked up): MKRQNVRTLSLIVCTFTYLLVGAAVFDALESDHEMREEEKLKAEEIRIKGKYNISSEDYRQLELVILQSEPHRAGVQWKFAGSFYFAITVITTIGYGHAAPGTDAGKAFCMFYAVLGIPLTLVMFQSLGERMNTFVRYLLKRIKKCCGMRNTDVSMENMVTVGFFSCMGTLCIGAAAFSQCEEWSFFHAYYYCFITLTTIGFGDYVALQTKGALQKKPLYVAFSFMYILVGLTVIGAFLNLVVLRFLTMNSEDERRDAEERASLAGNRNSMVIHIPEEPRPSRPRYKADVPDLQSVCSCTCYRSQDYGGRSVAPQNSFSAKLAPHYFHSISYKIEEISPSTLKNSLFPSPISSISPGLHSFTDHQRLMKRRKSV
KCNK3 block: human KCNK3 channel inhibition, primary screen | O14649 | CHO-KCNK3 thallium flux, FluxOR fluorescence; hits give low values | B-score at 10 µM | hit rate 0.84% among 340,000;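 active means B-score under library mean minus 4 SD, starting fluorescence ratio at most library mean plus 5 SD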;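 further: more negative B-score means stronger inhibition of thallium flux through KCNK3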
Kir21 block: blocks the mouse Kir2.1 inward-rectifier potassium channel; P35561; HEK293-Kir2.1, FluxOR thallium flux fluorescence; hits give low values; B-score at 10 µM; hit rate 0.85% among 310,000;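 active means fluorescence ratio B-score at or below minus 3 SD of library scores, with starting-brightness B-score within 2 SD, cut at about -4.2 in these data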;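 further: channel flux triggered by added potassium and thallium sulfate stimulus; B-score of peak minus minimum fluorescence over baseline after thallium stimulus; more negative B-score means stronger Kir2.1 block with less thallium influx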
KCNK9 block conf: human KCNK9 inhibitor confirmation; AID 492992; inhibition, % at 10 µM; shares compounds with KCNK9 inh; hit rate 43% among 4,900; HEK293 KCNK9 cells, FluxOR thallium flux fluorescence;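 active means thallium signal inhibited by more than 5 SD of the compound-free buffer control wells, on both duplicate plates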;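 further: 0% = assay buffer control wells without compound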
Kir2-1 spec: mouse Kir2.1 off-target activity of KCNK9 modulators; Kir2.1 cells, FluxOR thallium flux fluorescence; shares compounds with KCNK9 inh; inhibition, % at 10 µM; hit rate 4% among 4,900;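 active means thallium signal drop more than 5 SD beyond the mean of the no-compound control wells, seen in both duplicate plates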;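 further: signal is fluorescence rise after thallium addition divided by baseline fluorescence; plate controls were assay buffer only for no effect and full block by chlorpromazine control for full effect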
HEK293 Tl ctr: second check of KCNK9 modulator effects in non-induced HEK293 cells; shares compounds with KCNK9 inh; FluxOR thallium flux; inhibition, % at 10 µM; hit rate 40% among 4,900; AID 492997;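 active means thallium signal drop beyond 5 SD of the untreated control mean, on both duplicate plates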;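 further: plate controls were buffer only IC0 wells for no effect and SID17386958 at its maximal inhibitory level for full effect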
Starred values were filed as active, the others as inactive; i = inactive; x = not tested or not shown.

SMILES	KCNQ1 pot	hERG protect	KCNQ1 inh	KCNK9 inh	KCNK3 block	Kir21 block	KCNK9 block conf	Kir2-1 spec	HEK293 Tl ctr
COc1ccc(NC(=O)N2CCN(c3cccc(C(F)(F)F)c3)CC2)cc1OC	i	-11	i	i	i	-1.4	x	x	x
CCC1Sc2ccc(S(=O)(=O)Nc3ccc(OC)cc3)cc2NC1=O (stereo not given)	i	-6	i	i	i	-0.51	x	x	x
O=C(CSc1nccc(-c2cccs2)n1)Nc1ccc(F)c(Cl)c1	i	-2	i	-8.2*	i	-0.84	i	i	37%*
Cc1sc2nc(C3CC3)nc(SCC(=O)N3CCc4ccccc4C3)c2c1C	i	-16	i	i	i	-0.72	i	i	i
C=CCC[C@@H](Cc1ccc(F)cc1)C(=O)OCCNC(=O)[C@H](CC=C)CC(=O)NCCO	x	x	x	x	i	x	x	x	x
CC(C)CC1CC(C)(c2csc(NNC(=O)c3ccccc3)n2)OC1=O (stereo not given)	i	-24	i	i	i	-2.5	x	x	x
O=[N+]([O-])c1ccc(N/N=C\c2cccn2-c2ccccc2)nc1	i	-12	i	-12*	-9.8*	-0.42	65%*	i	62%*
COc1ccc(C)cc1NC1=C(Cl)C(=O)N(C2CCCCC2)C1=O	i	-10	i	-17*	i	0.43	64%*	i	44%*
COc1cccc(C(=O)Nc2ccc(-c3nnc(-c4ccco4)o3)cc2)c1	i	-6	i	i	i	-0.24	x	x	x
C[C@@H](Oc1ccccc1)c1nnn(Cc2ccccc2)c1-c1c([C@@H](C)Oc2ccccc2)nnn1Cc1ccccc1	i	-8	i	-12*	x	0	i	i	36%*
C/C(=N\N1CCN(c2ccc(Cl)cc2)CC1)c1cccc([N+](=O)[O-])c1	i	-1	i	-11*	i	1.2	44%*	i	30%*
COc1ccc(C(=O)Cc2nnc(C)s2)cc1	i	-5	i	i	i	0.01	x	x	x
O=C(Nc1ccncc1)c1ccc(Cl)c(S(=O)(=O)N2CCCCC2)c1	i	-15	i	i	i	-1.5	x	x	x
Cc1c(C(=O)Nc2ccc(-c3nnc4n3CCCCC4)cc2)oc2c1ccc1ccccc12	i	-8	i	-12*	i	1.8	i	i	30%*
N=c1n(CC(=O)c2ccc(Br)s2)c2ccccc2n1Cc1ccccc1	i	-21	i	-10*	i	0.03	52%*	i	30%*
COc1ccc(CN2C(=O)NC3(CCCCCC3)C2=O)cc1F	i	-11	i	i	i	1.3	x	x	x
CCOc1ccc(C(C(=O)NC2CCCC2)N(Cc2ccccc2)C(=O)c2nsc(Cl)c2Cl)cc1 (stereo not given)	i	-6	i	-15*	i	-0.6	72%*	i	40%*
CCC(=O)c1ccc(OCC(=O)NNC(=O)c2cc(C)oc2C)cc1	x	x	x	x	i	x	x	x	x
Cc1nccc(-c2ccc(-n3cnc4ccccc43)cc2)n1	i	-7	i	i	i	0.2	i	i	i
N#C/C(=C\c1ccc(O)cc1)C(=O)N1CCCC1	i	-8	i	i	i	0.74	x	x	x
C=CCC(=O)N(CC)CC1CCCN(CCc2cccc(F)c2)C1 (stereo not given)	i	0	i	-9.1*	i	0.16	i	i	i
O=C(CCSc1ccccc1Cl)Nc1cccc([N+](=O)[O-])c1	i	-15	i	i	i	1.8	i	i	30%*
